Source: ChEMBL document CHEMBL1127432, “Synthesis, in vitro biological stability, and anti-HIV activity of 5-halo-6-alkoxy(or azido)-5,6-dihydro-3'-azido-3'-deoxythymidine diastereomers as potential prodrugs to 3'-azido-3'-deoxythymidine (AZT)” (J Med Chem, 1994)

Legend:
[1] = test system: CCRF-CEM; assay: Inhibitory concentration (cytotoxic activity) which results in a 50% survival of […]; assay type: functional, cell-based; details: Homo sapiens
How it was run: (§1)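 Cytotoxicity run in the NCI AIDS screening program on CEM T4 lymphocytes alongside the anti-HIV test. IC50 = drug concentration giving 50% survival of uninfected untreated control cells. AZT control tested concurrently.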

[2] = molecular target: Human immunodeficiency virus 1 (Human immunodeficiency virus 1, UniProt Q72547); assay: Effective concentration (in vitro anti-HIV activity ) which produces a 50% survival of HIV-1-infected CEM cells relative to uninfected untreated controls; Inactive; assay type: functional, cell-based; details: ccrf-cem
How it was run: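 HIV-1-infected CEM (T4 lymphocyte) cells given small amounts of virus, allowing one complete replication cycle to cause cell killing. Read-out: protection from cytolysis (cell survival) relative to uninfected untreated controls. EC50 is the drug concentration giving 50% survival of infected cells. AZT-treated positive control run concurrently under identical conditions. Run through the NCI Developmental Therapeutics Program AIDS antiviral screen.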

[3] = molecular target: Thymidine phosphorylase (Escherichia coli K-12) (UniProt P07650); assay: In vitro percent of phosphorolysis after incubation with Escherichia coli thymidine phosphorylase for 10 min at 37 degree C; assay type: functional
How it was run: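 E. coli thymidine phosphorylase diluted in 10 mM Tris-HCl pH 7.3 with EDTA, plus 100 mM KH2PO4 pH 7.1 (stock), prewarmed to 37 °C. Substrate added, 10 min at 37 °C, stopped with ice-cold methanol, spun. HPLC-UV at 230 nm tracked substrate loss or appearance of base. Thymidine used as control substrate; each run at least twice.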

[4] = Therapeutic index of IC50 to EC50; details: read-out: TI
How it was run: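 TI = IC50/EC50, both from the NCI CEM cell screen. IC50 is the drug concentration giving 50% survival of uninfected untreated controls. EC50 is the concentration giving 50% survival of HIV-1-infected cells relative to uninfected untreated controls.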

[5] = Effective concentration in vitro against HIV-1-infected CEM cells relative to uninfected untreated controls; details: ccrf-cem
[6] = species: Mus musculus; assay: In vitro percent of 3''-azido-3''-deoxythymidine (AZT) formed upon incubation with mouse blood for 10 min at 37 degree C; assay type: functional
How it was run: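 Heparinized mouse blood from cardiac puncture mixed 1:1 by volume with compound (1 mg/mL stock in water). Incubated 10 min at 37 °C, quenched with ice-cold methanol, 10 min on ice, then centrifuged. Supernatant dried under N2 and redissolved in methanol; AZT quantified by HPLC-UV at 230/265 nm.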

[7] = species: Mus musculus; assay: In vitro percent of 3''-azido-3''-deoxythymidine (AZT) formed upon incubation with mouse liver homogenate for 30 min at 37 degree C; assay type: functional
How it was run: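 Livers of three Balb/c mice homogenized in 0.1 M Tris pH 8.2, spun at 49000g for 2 h at 4 °C; supernatant (soluble enzyme fraction) used. Compound (1 mg/mL stock) incubated with the fraction 30 min at 37 °C, mixed with equal volume methanol, centrifuged. Supernatant dried and redissolved; AZT quantified by HPLC, UV 230 and 265 nm.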

[8] = Regeneration of the 5,6-Olefinic bond was measured as percent of 3''-azido-3''-deoxythymidine (AZT) formed upon incubation with Glutathione for 30 min at 37 degree C; assay type: functional
How it was run: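 Compound incubated with reduced glutathione at a compound:GSH mole ratio of 1:2 (1:5 for some analogs) in phosphate buffer pH 7.4 at 37 °C, for times up to 24 h. AZT formed quantified by HPLC, UV 230 nm (dihydro compound) and 265 nm (AZT), water:methanol 7:3 eluent.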

[9] = test system: CCRF-CEM; assay: Inhibitory concentration (cytotoxic activity) which results in a 50% survival of […]; ND=Not determined; assay type: functional, cell-based; details: Homo sapiens; how it was run: as §1

Thymidine phosphorylase (Escherichia coli K-12), sequence (P07650 whole entry, looked up): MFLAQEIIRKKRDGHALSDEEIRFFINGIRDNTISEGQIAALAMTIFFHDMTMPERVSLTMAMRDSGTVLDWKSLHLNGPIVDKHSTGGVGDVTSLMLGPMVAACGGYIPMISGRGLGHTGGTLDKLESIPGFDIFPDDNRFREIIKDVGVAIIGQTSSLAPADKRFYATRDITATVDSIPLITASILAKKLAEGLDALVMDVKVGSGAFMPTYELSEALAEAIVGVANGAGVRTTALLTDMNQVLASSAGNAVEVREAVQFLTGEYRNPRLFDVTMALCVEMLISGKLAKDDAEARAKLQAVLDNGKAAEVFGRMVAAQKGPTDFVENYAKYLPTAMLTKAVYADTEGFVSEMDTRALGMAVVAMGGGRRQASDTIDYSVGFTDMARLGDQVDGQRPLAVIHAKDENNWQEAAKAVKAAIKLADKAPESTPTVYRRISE

In the case of `CCO[C@@H]1N(C2CC(N=[N+]=[N-])C(CO)O2)C(=O)NC(=O)[C@@]1(C)Cl` (some centres not stated), the IC50 [1] is reported as over 200 µM and the EC50 [2] is reported as “Not Active”.

In the case of `Cc1cn([C@H]2C[C@H](N=[N+]=[N-])[C@@H](CO)O2)c(=O)[nH]c1=O` [ZIDOVUDINE], the Phosphorolysis [3] is reported as 0%, the selectivity ratio [4] is reported as over 10000 and the EC50 [5] is reported as 3 nM.

With `CO[C@@H]1N(C2CC(N=[N+]=[N-])C(CO)O2)C(=O)NC(=O)[C@@]1(C)Cl` (some centres not stated) the AZT formation [6] was 0%, the AZT formation [7] was 0% and the Phosphorolysis [3] was 0%. For the same molecule, the AZT formation [8] was 0%.

Molecule `CC1(Br)C(=O)NC(=O)N([C@H]2C[C@H](N=[N+]=[N-])[C@@H](CO)O2)C1N=[N+]=[N-]` (some centres not stated) has an IC50 [1] of 176 µM and a selectivity ratio [4] of under 1.

For `CCO[C@H]1N(C2CC(N=[N+]=[N-])C(CO)O2)C(=O)NC(=O)[C@]1(C)Cl` (some centres not stated), the IC50 [9] was over 200 µM and the EC50 [2] was “Not Active”.

For `CCCCCCCCCCCCCCCCO[C@H]1N(C2CC(N=[N+]=[N-])C(CO)O2)C(=O)NC(=O)[C@]1(C)Br` (some centres not stated), the IC50 [1] was 11 µM and the EC50 [2] was “Not Active”.

With `CCCCCCCCO[C@H]1N(C2CC(N=[N+]=[N-])C(CO)O2)C(=O)NC(=O)[C@]1(C)Cl` (some centres not stated) the IC50 [9] was 37.5 µM and the EC50 [2] was “Not Active”.

In the case of `CC(C)O[C@H]1N(C2CC(N=[N+]=[N-])C(CO)O2)C(=O)NC(=O)[C@]1(C)Br` (some centres not stated), the IC50 [1] is reported as over 200 µM and the selectivity ratio [4] is reported as 35.

Molecule `Cc1cn([C@H]2C[C@H](O)[C@@H](CO)O2)c(=O)[nH]c1=O` has a Phosphorolysis [3] of 72%.

`CO[C@H]1N(C2CC(N=[N+]=[N-])C(CO)O2)C(=O)NC(=O)[C@@]1(C)Cl` (some centres not stated) showed an AZT formation [6] of 0%, an AZT formation [7] of 0% and a Phosphorolysis [3] of 0%. The AZT formation [8] was 0%.

`CO[C@H]1N([C@H]2C[C@H](N=[N+]=[N-])[C@@H](CO)O2)C(=O)NC(=O)C1(C)Cl` (some centres not stated) gave an IC50 [1] of over 890 µM and a selectivity ratio [4] of 155.

`CC1(Cl)C(=O)NC(=O)N([C@H]2C[C@H](N=[N+]=[N-])[C@@H](CO)O2)C1N=[N+]=[N-]` (some centres not stated) gave an IC50 [1] of 350 µM and a selectivity ratio [4] of 235.

Molecule `CCO[C@@H]1N(C2CC(N=[N+]=[N-])C(CO)O2)C(=O)NC(=O)[C@@]1(C)Br` (some centres not stated) has an IC50 [1] of 22.2 µM, a Phosphorolysis [3] of 0% and an AZT formation [8] of 85%. It also gave a selectivity ratio [4] of 937.

In the case of `CO[C@@H]1N(C2CC(N=[N+]=[N-])C(CO)O2)C(=O)NC(=O)[C@@]1(C)Br` (some centres not stated), the IC50 [1] is reported as 42.5 µM, the AZT formation [6] is reported as 88% and the AZT formation [7] is reported as 44%. It also gave a Phosphorolysis [3] of 0%, an AZT formation [8] of 77% and a selectivity ratio [4] of 152.

Work on `CO[C@H]1N(C2CC(N=[N+]=[N-])C(CO)O2)C(=O)NC(=O)[C@]1(C)Cl` (some centres not stated) yielded an AZT formation [6] of 0%, an AZT formation [7] of 0% and a Phosphorolysis [3] of 0%. The AZT formation [8] was 0%.

In the case of `CC(C)O[C@H]1N(C2CC(N=[N+]=[N-])C(CO)O2)C(=O)NC(=O)[C@]1(C)Cl` (some centres not stated), the IC50 [1] is reported as over 200 µM and the EC50 [2] is reported as “Not Active”.

With `CCCCCCCCCCCCCCCCO[C@H]1N(C2CC(N=[N+]=[N-])C(CO)O2)C(=O)NC(=O)[C@]1(C)Cl` (some centres not stated) the IC50 [1] was 31 µM and the EC50 [2] was “Not Active”.

`CCCCCCCCO[C@H]1N(C2CC(N=[N+]=[N-])C(CO)O2)C(=O)NC(=O)[C@]1(C)Br` (some centres not stated) showed an IC50 [1] of 12.4 µM and a selectivity ratio [4] of 14.

Molecule `CCO[C@H]1N(C2CC(N=[N+]=[N-])C(CO)O2)C(=O)NC(=O)[C@]1(C)Br` (some centres not stated) has an IC50 [1] of 18.5 µM, a Phosphorolysis [3] of 0% and an AZT formation [8] of 100%. It also gave a selectivity ratio [4] of 2740.

`CO[C@H]1N(C2CC(N=[N+]=[N-])C(CO)O2)C(=O)NC(=O)[C@]1(C)I` (some centres not stated) gave an IC50 [1] of 18.7 µM, an AZT formation [6] of 100% and an AZT formation [7] of 79%. It also gave a Phosphorolysis [3] of 0%, an AZT formation [8] of 100% and a selectivity ratio [4] of 5900.

With `CCO[C@H]1N(C2CC(N=[N+]=[N-])C(CO)O2)C(=O)NC(=O)[C@@]1(C)Cl` (some centres not stated) the IC50 [1] was over 200 µM and the EC50 [2] was “Not Active”.

`CO[C@@H]1N(C2CC(N=[N+]=[N-])C(CO)O2)C(=O)NC(=O)[C@@]1(C)I` (some centres not stated) showed an IC50 [1] of 6.42 µM, an AZT formation [6] of 100% and an AZT formation [7] of 96%. The Phosphorolysis [3] was 0%, the AZT formation [8] was 100% and the selectivity ratio [4] was 1250.

`CO[C@H]1N(C2CC(N=[N+]=[N-])C(CO)O2)C(=O)NC(=O)[C@]1(C)Br` (some centres not stated) showed an IC50 [1] of 17.2 µM, an AZT formation [6] of 59% and an AZT formation [7] of 26%. It also gave a Phosphorolysis [3] of 0%, an AZT formation [8] of 80% and a selectivity ratio [4] of 5260.
